Converted amounts (≈) assume the structure as drawn. The source made the active and inactive calls. No cut-off for these calls is given here.
Legend:
[1] = AUC in rat at 1 mg/kg, iv; format: ADME, organism-based; design: dose 1 mg/kg, route intravenous; conditions: plasma
[2] = Volume of distribution at steady state in rat at 1 mg/kg, iv; format: ADME, organism-based; design: dose 1 mg/kg, route intravenous; conditions: in vivo, read-out: Vdss
[3] = Permeability from basal to apical side of MDCK cells; format: ADME, cell-based, Canis lupus familiaris; conditions: dog, read-out: permeability
In short: (§1)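 MDCK monolayer permeability measured in A→B and B→A directions, expressed as ×10⁻⁶ cm/s; efflux ratio taken as B:A over A:B.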

Rattus norvegicus [4] = assay: Drug metabolism in rat assessed as hydroxamate cleavage at 5 mg/kg, po; format: ADME, organism-based; design: dose 5 mg/kg, route oral; conditions: in vivo
Mus musculus [5] = assay: Toxicity in nude nu/nu mouse bearing human HCT116 xenograft assessed as body weight loss at 75 mg/kg, po administered QD for 3 weeks relative to vehicle-treated; format: organism-based; design: dose 75 mg/kg, route oral; conditions: in vivo, 504 h
In short: (§2)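 HCT116 colorectal xenografts in nude mice; animals randomized, dosed orally once daily for 3 weeks at 5, 25 or 75 mg/kg vs vehicle. Tumor volume and body weight tracked; animals euthanized at tumor volume >2000 mm³ or body weight loss >20%.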

[6] = Clearance in mouse at 1 mg/kg, iv; format: ADME, organism-based; design: dose 1 mg/kg, route intravenous; conditions: in vivo
Mus musculus [7] = assay: Inhibition of MEK-mediated ERK1/2 Thr185/Tyr187 phosphorylation in human HCT116 cells xenografted in nude nu/nu mouse at 25 mg/kg, po administered as single dose after 8 hrs relative to vehicle-treated control; format: functional; conditions: HCT-116, 8 h
[8] = Oral bioavailability in rat at 5 mg/kg; format: ADME, organism-based; conditions: in vivo
In short: (§3)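 Oral PK: rat dosed 5 mg/kg PO as solution; mouse dosed 25 mg/kg PO as suspension. Plasma AUC (μM·h) and bioavailability F (%) determined.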

Rattus norvegicus [9] = assay: Unbound AUC in po dosed rat; format: ADME, organism-based; conditions: in vivo
Mus musculus [10] = assay: Toxicity in nude nu/nu mouse bearing human HCT116 xenograft assessed as body weight loss at 5 mg/kg, po administered QD for 3 weeks relative to vehicle-treated; format: organism-based; design: dose 5 mg/kg, route oral; conditions: in vivo, 504 h; in short: as §2
Mus musculus [11] = assay: (§4) AUC in mouse at 25 mg/kg, po; format: ADME, organism-based, Plasma; design: dose 25 mg/kg, route oral; conditions: in vivo; in short: as §3
Mus musculus [12] = assay: Oral bioavailability in mouse at 25 mg/kg; format: ADME, organism-based; conditions: in vivo; in short: as §3
HCT-116 [13] = assay: Antiproliferative activity against human HCT116 cells after 72 hrs by CellTiterGlo assay; conditions: HCT-116, 72 h
[14] = Volume of distribution at steady state in mouse at 1 mg/kg, iv; format: ADME, organism-based; design: dose 1 mg/kg, route intravenous; conditions: in vivo, read-out: Vdss
[15] = Half life in mouse at 25 mg/kg, po; format: ADME, organism-based; design: dose 25 mg/kg, route oral; conditions: in vivo
[16] = Solubility of the compound in fasted state simulated intestinal fluid; format: physicochemical
In short: (§5)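 Solubility measured in aqueous buffer at pH 6.5 and in fasted-state simulated intestinal fluid (FASSIF), expressed in […].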

Rattus norvegicus [17] = species on record: Rattus norvegicus; assay: Unbound clearance in rat; format: ADME, organism-based; conditions: in vivo
A-375 [18] = assay: Antiproliferative activity against human A375 cells after 72 hrs by CellTiterGlo assay; conditions: A-375, 72 h
[19] = AUC in rat at 5 mg/kg, po; format: ADME, organism-based; design: dose 5 mg/kg, route oral; conditions: plasma; in short: as §3
[20] = Half life in rat at 1 mg/kg, iv; format: ADME, organism-based; design: dose 1 mg/kg, route intravenous; conditions: in vivo
HCT-116 [21] = assay: Antitumor activity against human HCT116 cells xenografted in nude nu/nu mouse assessed as tumor growth inhibition at 25 and 75 mg/kg, po administered QD for 3 weeks relative to vehicle-treated; format: functional, organism-based; design: dose 75 mg/kg; in short: as §2
[22] = Half life in mouse at 1 mg/kg, iv; format: ADME, organism-based; design: dose 1 mg/kg, route intravenous; conditions: in vivo
[23] = Plasma protein binding in rat; format: ADME, cell-free; conditions: read-out: PPB (converted)
Rattus norvegicus [24] = assay: Drug metabolism in rat assessed as glucuronidation at 5 mg/kg, po; format: ADME, organism-based; design: dose 5 mg/kg, route oral; conditions: in vivo
[25] = Permeability from apical to basal side of MDCK cells; format: ADME, cell-based, Canis lupus familiaris; conditions: dog, read-out: permeability; in short: as §1
[26] = Clearance in rat at 1 mg/kg, iv; format: ADME, organism-based; design: dose 1 mg/kg, route intravenous; conditions: in vivo
HCT-116 [27] = assay: Antitumor activity against human HCT116 cells xenografted in nude nu/nu mouse assessed as tumor growth inhibition at 5 mg/kg, po administered QD for 3 weeks relative to vehicle-treated control; format: functional; in short: as §2
Mus musculus [28] = assay: (§6) AUC in mouse at 1 mg/kg, iv; format: ADME, organism-based, Plasma; design: dose 1 mg/kg, route intravenous; conditions: in vivo
[29] = Solubility of the compound at pH 6.5; format: physicochemical; conditions: buffer; in short: as §5
[30] = Plasma protein binding in mouse; format: ADME, cell-free; conditions: read-out: PPB (converted)
Cytochrome P450 2C19 = Cytochrome P450 2C19 (Homo sapiens, UniProt P33261); assay: Inhibition of CYP2C19; format: ADME
Cytochrome P450 2C19, sequence (P33261 whole entry): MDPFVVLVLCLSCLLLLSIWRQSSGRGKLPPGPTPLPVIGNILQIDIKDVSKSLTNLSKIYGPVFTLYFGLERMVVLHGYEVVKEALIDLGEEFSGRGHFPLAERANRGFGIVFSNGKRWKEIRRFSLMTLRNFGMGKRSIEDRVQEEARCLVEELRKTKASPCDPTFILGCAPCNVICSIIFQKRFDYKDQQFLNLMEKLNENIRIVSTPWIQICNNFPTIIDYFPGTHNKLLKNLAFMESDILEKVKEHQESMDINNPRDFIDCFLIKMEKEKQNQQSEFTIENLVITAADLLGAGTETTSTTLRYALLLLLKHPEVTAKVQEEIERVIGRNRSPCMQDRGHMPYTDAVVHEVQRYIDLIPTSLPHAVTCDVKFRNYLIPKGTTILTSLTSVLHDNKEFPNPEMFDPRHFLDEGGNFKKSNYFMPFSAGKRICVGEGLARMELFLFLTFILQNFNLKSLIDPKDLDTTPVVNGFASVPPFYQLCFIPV

Cytochrome P450 2C9 = Cytochrome P450 2C9 (Homo sapiens, UniProt P11712); assay: Inhibition of CYP2C9; format: ADME
Cytochrome P450 2C9, sequence (P11712 whole entry): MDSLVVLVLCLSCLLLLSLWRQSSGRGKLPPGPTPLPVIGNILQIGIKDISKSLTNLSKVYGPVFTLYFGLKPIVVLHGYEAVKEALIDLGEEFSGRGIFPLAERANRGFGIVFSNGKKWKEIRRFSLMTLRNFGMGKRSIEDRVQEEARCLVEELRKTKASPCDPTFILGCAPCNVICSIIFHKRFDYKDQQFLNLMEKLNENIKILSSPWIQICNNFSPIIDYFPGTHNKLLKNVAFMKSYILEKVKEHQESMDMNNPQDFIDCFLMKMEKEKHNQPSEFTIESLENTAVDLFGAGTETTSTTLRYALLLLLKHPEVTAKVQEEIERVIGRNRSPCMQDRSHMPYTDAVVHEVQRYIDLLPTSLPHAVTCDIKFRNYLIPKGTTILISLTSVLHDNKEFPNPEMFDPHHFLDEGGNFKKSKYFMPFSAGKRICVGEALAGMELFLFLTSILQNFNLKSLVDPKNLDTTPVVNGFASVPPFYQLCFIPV

[31] = Ratio of EC50 for human A375 cells to IC50 for MEK1-mediated ERK1 phosphorylation; design: species or system A-375
[32] = Ratio of EC50 for human HCT116 cells to IC50 for MEK1-mediated ERK1 phosphorylation; design: species or system HCT-116
[33] = molecular target: T1, Dual specificity mitogen-activated protein kinase kinase 1 (Homo sapiens, UniProt Q02750); assay: Inhibition of MEK1-mediated ERK1 phosphorylation in human A375 cells after 2 hrs by immunofluorescence high content imaging
T1 sequence (Q02750 whole entry): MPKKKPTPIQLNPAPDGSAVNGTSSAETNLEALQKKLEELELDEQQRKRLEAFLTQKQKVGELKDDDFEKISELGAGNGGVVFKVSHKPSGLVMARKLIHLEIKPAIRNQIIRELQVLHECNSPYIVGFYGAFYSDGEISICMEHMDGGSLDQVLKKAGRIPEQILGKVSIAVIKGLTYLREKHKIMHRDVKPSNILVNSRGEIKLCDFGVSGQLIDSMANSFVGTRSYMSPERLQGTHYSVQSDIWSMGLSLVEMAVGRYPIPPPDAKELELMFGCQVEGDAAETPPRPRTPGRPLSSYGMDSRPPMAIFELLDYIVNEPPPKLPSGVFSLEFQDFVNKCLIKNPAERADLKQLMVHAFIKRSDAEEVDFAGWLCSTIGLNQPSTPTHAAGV

[34] = molecular target: T1, Dual specificity mitogen-activated protein kinase kinase 1; assay: Inhibition of MEK1-mediated ERK1 phosphorylation in human HCT116 cells after 2 hrs by immunofluorescence high content imaging
[35] = molecular target: T1, Dual specificity mitogen-activated protein kinase kinase 1; assay: Inhibition of MEK1-mediated ERK1 phosphorylation after 30 mins by HTRF assay
A-375 [36] = assay: Ratio of EC50 for human HCT116 cells to EC50 for human A375 cells; format: functional
[37] = as §4; format: ADME, organism-based, Plasma; design: dose 25 mg/kg, route oral; conditions: plasma; in short: as §3
[38] = as §6; format: ADME, organism-based, Plasma; design: dose 1 mg/kg, route intravenous; conditions: plasma
[39] = Efflux ratio of permeability from basal to apical to apical to basal side of MDCK cells; format: ADME, cell-based, Canis lupus familiaris; conditions: dog; in short: as §1

`O=C(NOCCO)c1ccc2[nH]ncc2c1Nc1ccc(I)cc1F` showed an AUC [1] of 1.01 µM·h, a Vd [2] of 2.4 L/kg and a Papp B→A [3] of 13.8 ×10⁻⁶ cm/s. For the same compound, the Drug metabolism (Rattus norvegicus [4]) was “Active”, the Activity (Mus musculus [5]) was 10% and the clearance [6] was 88 mL/min/kg. It also gave an inhibition in vivo at 25 mg/kg (Mus musculus [7]) of 70%, a bioavailability [8] of 21% and a fAUC (Rattus norvegicus [9]) of 0.04 µM·h. The Activity (Mus musculus [10]) was “Non-toxic”, the AUC (Mus musculus [11]) was 1.96 µM·h and the F (Mus musculus [12]) was 94%. The EC50 (HCT-116 [13]) was 16 nM, the Vd [14] was 2 L/kg and the half-life [15] was 2.9 h. The solubility [16] was 180 µg/mL (≈ 395 µM), the CL free (Rattus norvegicus [17]) was 923 mL/min/kg and the EC50 (A-375 [18]) was 2 nM. For the same compound, the AUC [19] was 1.06 µM·h, the half-life [20] was 1.4 h and the “growth inhibition (GI)” value (HCT-116 [21]) was “Active”. For the same compound, the half-life [22] was 0.6 h, the fraction unbound [23] was 0.039 and the Drug metabolism (Rattus norvegicus [24]) was “Active”. For the same compound, the Papp A→B [25] was 9.9 ×10⁻⁶ cm/s, the clearance [26] was 36 mL/min/kg and the inhibition in vivo at 5 mg/kg (HCT-116 [27]; HCT-116, 504 h, read-out: GI) was 94%. It also gave an AUC (Mus musculus [28]) of 0.41 µM·h, a solubility [29] of 80 µg/mL (≈ 175 µM) and a fraction unbound [30] of 0.03.
With `O=C(NOCCO)c1ccc2cnsc2c1Nc1ccc(I)cc1F` the EC50 (HCT-116 [13]) was 44 nM, the “inhibition (INH)” value (Cytochrome P450 2C19) was “Not Active” and the EC50 (A-375 [18]) was 7 nM. For the same compound, the “inhibition (INH)” value (Cytochrome P450 2C9) was “Not Active”.
With `O=C(NOC[C@H](O)CO)c1ccc2cnsc2c1Nc1ccc(I)cc1F` the AUC [1] was 2.2 µM·h, the Vd [2] was 0.97 L/kg and the Ratio [31] was 0.47. It also gave a bioavailability [8] of 51%, a fAUC (Rattus norvegicus [9]) of 0.046 µM·h and an EC50 (HCT-116 [13]) of 62 nM. It also gave a CL free (Rattus norvegicus [17]) of 1875 mL/min/kg, an EC50 (A-375 [18]) of 10 nM and an AUC [19] of 5.7 µM·h. The half-life [20] was 1.6 h, the Ratio [32] was 2.9 and the fraction unbound [23] was 0.008. For the same compound, the EC50 [33] was 1.1 nM, the EC50 [34] was 0.9 nM and the clearance [26] was 15 mL/min/kg. For the same compound, the IC50 [35] was 20 nM.
In the case of `C[C@H](O)CONC(=O)c1oc2c(F)cncc2c1Nc1ccc(I)cc1F`, the “Ratio EC50” value (A-375 [36]) is reported as 8, the clearance [6] is reported as 7.7 mL/min/kg and the Ratio [31] is reported as 0.65. The AUC [37] was 192 µM·h, the F (Mus musculus [12]) was 173% and the EC50 (HCT-116 [13]) was 175 nM. It also gave a Vd [14] of 0.71 L/kg, an EC50 (A-375 [18]) of 23 nM and a Ratio [32] of 5. It also gave a half-life [22] of 2.3 h, an EC50 [33] of 7.2 nM and an EC50 [34] of 4 nM. For the same compound, the Activity (HCT-116 [27]) was “Active”, the AUC [38] was 4.42 µM·h and the IC50 [35] was 35 nM. For the same compound, the fraction unbound [30] was 0.016.
With `O=C(NOC[C@H](O)CO)c1oc2ccncc2c1Nc1ccc(I)cc1F` the EC50 (HCT-116 [13]) was 314 nM and the EC50 (A-375 [18]) was 264 nM.
For `O=C(NOCC1CC1)c1ccc2[nH]ncc2c1Nc1ccc(I)cc1F`, the EC50 (HCT-116 [13]) was 127 nM and the EC50 (A-375 [18]) was 9 nM.
For `CCONC(=O)c1ccc2[nH]ncc2c1Nc1ccc(I)cc1F`, the EC50 (HCT-116 [13]) was 132 nM, the EC50 (A-375 [18]) was 4.9 nM and the EC50 [33] was 2.4 nM. The EC50 [34] was 1.3 nM and the IC50 [35] was 93 nM.
`O=C(NOC[C@H](O)CO)c1ccc2[nH]ncc2c1Nc1ccc(I)cc1F` showed a Papp B→A [3] of 7.1 ×10⁻⁶ cm/s, a Ratio [31] of 0.8 and an EC50 (HCT-116 [13]) of 31 nM. The efflux ratio [39] was 3.5, the EC50 (A-375 [18]) was 12 nM and the Ratio [32] was 2. For the same compound, the EC50 [33] was 3.7 nM, the Papp A→B [25] was 2 ×10⁻⁶ cm/s and the EC50 [34] was 0.4 nM. For the same compound, the IC50 [35] was 15 nM.
With `O=C(NCCCO)c1ccc2[nH]ncc2c1Nc1ccc(I)cc1F` the IC50 [35] was > 10000 nM.
In the case of `O=C(NOCCO)c1ccc2[nH]ncc2c1Nc1ccc(Br)cc1F`, the AUC [1] is reported as 0.75 µM·h, the Vd [2] is reported as 1.5 L/kg and the “Ratio EC50” value (A-375 [36]) is reported as 8. The Ratio [31] was 0.15, the bioavailability [8] was 34% and the EC50 (HCT-116 [13]) was 193 nM. For the same compound, the EC50 (A-375 [18]) was 19 nM, the AUC [19] was 1.29 µM·h and the half-life [20] was 0.36 h. For the same compound, the Ratio [32] was 1.5, the fraction unbound [23] was 0.035 and the EC50 [33] was 6.4 nM. It also gave an EC50 [34] of 3.4 nM, a clearance [26] of 54 mL/min/kg and an IC50 [35] of 125 nM.
